{"data": "Measured values collected from several papers", "medium": "plasma"}
{"SMILES": "CCNc1nc2c(c(N3CC(=O)Nc4cc(OC)ccc43)n1)CCC2", "system": "female C57BL/6 mouse", "setting": "intravenous, 4 mg/kg, single dose", "Vd": "4.7 L/kg"}
{"SMILES": "COc1cc(C(=O)N2CCC(N3CCN(C)CC3)CC2)ccc1Nc1ncc2c(n1)N(C)c1ccccc1C(=O)N2C", "system": "mouse", "setting": "intravenous, 1 mg/kg", "Vd": "1.71 L/kg"}
{"SMILES": "CNC(=O)c1cc(OC)cc2c(N3CCc4c(cc(Cn5ccnc5)cc4-c4cn(C)nc4C(F)(F)F)C3=O)ccnc12", "system": "male CD-1 mouse", "setting": "intravenous, 3 mg/kg", "Vd": "0.4 L/kg"}
{"SMILES": "CNCCN(C)c1cc(C#N)cc(CCc2cc(C)cc(N)n2)c1", "system": "male BALB/c mouse", "setting": "intravenous, 2 mg/kg", "Vd": "14.8 L/kg"}
{"SMILES": "COc1nc(-c2cc(C)c(N[C@@H](C)c3ccc(F)cc3)nn2)ccc1-n1cnc(C)c1", "system": "male CD-1 mouse", "setting": "intravenous, 1 mg/kg, single dose", "Vd": "1.02 L/kg"}
{"SMILES": "CC(C)(C)c1ccc(O)c(CN(Cc2cc(C(C)(C)C)ccc2O)C2CCC(NC(N)=O)CC2)c1 (stereo not shown)", "system": "male C57BL/6 mouse", "setting": "intraperitoneal, 25 mg/kg, single dose", "Vd": "5.6 L"}
{"SMILES": "COc1cc(OC)c2nccc(N3CCc4c(cc(Cn5ccnc5)cc4-c4cn(C)nc4C(F)(F)F)C3=O)c2c1", "system": "male CD-1 mouse", "setting": "intravenous, 3 mg/kg", "Vd": "2 L/kg"}
{"SMILES": "CC[C@H](C)[C@@H]1NC(=O)[C@@](C)(NC(=O)[C@H](CCCNC(=N)N)NC(=O)[C@H](CC(C)C)NC(=O)[C@@H](NC(=O)[C@H](CCC(N)=O)NC(=O)[C@H](CC(C)C)NC(C)=O)[C@@H](C)O)CCCC=CCCC[C@@](C)(C(=O)N[C@@H](CC(C)C)C(=O)N[C@@H](Cc2ccc3ccccc3c2)C(N)=O)NC(=O)[C@H](CCCNC(=N)N)NC(=O)[C@H](CCC(N)=O)NC1=O", "system": "male BALB/c mouse", "setting": "intravenous, 10 mg/kg", "Vd": "0.0788 L/kg"}
{"SMILES": "CCc1cc(OC)c2nccc(N3CCc4c(cc(Cn5ccnc5)cc4-c4cn(C)nc4C(F)(F)F)C3=O)c2c1", "system": "male CD-1 mouse", "setting": "intravenous, 3 mg/kg", "Vd": "0.7 L/kg"}
{"SMILES": "CN1CCC(c2ccccc2CC(C)(C)Nc2nc(N3CCOCC3)nc(-n3c(C(F)F)nc4ccccc43)n2)CC1", "system": "mouse", "setting": "intravenous, 10 mg/kg, single dose", "Vd": "5.61 L/kg"}
